Drawing on BindingDB's records for doi:10.1021/jm00042a007 (Merck Research Laboratories, 1994), this text covers IC50 for 28 compounds.

The structures appear in SMILES notation. Bridge positions count the residues as written; N and C are the ends. Peptide text beside a SMILES is read from it.

Chain of Integrin alpha-IIb/beta-3 (P05106 27-788 limits assumed): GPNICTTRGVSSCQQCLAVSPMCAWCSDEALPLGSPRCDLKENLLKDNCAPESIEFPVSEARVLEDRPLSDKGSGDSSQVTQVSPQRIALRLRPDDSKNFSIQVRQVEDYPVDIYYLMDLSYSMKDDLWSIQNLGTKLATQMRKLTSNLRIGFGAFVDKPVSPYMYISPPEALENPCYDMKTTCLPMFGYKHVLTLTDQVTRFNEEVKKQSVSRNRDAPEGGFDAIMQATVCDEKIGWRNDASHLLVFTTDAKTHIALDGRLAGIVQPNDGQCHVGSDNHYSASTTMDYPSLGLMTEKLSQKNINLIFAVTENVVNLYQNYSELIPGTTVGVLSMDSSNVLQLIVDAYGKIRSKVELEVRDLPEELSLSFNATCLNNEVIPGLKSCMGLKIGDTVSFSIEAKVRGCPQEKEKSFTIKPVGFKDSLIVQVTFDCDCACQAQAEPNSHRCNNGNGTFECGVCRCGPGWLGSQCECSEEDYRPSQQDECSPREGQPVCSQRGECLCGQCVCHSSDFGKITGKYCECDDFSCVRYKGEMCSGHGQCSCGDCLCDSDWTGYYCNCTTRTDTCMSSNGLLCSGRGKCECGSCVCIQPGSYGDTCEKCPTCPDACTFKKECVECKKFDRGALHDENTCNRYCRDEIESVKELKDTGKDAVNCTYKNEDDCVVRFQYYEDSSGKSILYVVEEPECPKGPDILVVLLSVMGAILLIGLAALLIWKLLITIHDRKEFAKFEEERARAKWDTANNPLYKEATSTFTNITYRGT
Chain of Integrin alpha-IIb/beta-3 (P08514 32-887 limits assumed): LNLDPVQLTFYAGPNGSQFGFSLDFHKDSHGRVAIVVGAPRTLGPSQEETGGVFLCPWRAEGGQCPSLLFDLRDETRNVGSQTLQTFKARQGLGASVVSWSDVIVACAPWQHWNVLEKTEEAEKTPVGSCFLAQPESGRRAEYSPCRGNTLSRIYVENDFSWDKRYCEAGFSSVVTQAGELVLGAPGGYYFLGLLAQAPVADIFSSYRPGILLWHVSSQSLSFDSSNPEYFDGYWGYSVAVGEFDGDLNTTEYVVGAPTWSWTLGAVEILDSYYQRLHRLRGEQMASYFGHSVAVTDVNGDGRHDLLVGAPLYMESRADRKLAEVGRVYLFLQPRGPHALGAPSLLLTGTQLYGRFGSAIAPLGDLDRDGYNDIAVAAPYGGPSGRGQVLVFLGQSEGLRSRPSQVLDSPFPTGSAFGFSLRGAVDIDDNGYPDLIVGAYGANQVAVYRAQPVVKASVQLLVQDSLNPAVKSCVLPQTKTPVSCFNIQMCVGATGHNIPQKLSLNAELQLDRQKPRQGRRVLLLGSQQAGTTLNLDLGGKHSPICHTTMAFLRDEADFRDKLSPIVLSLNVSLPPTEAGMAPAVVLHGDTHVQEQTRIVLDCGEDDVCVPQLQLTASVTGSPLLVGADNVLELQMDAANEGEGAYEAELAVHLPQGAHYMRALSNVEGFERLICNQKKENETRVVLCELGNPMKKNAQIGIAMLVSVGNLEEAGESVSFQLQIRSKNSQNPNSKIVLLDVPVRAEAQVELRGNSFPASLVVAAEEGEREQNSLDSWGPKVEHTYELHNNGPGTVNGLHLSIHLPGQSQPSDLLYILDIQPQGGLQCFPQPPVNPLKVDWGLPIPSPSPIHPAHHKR
Chain of Integrin alpha-IIb/beta-3 (P08514 891-1039 limits assumed): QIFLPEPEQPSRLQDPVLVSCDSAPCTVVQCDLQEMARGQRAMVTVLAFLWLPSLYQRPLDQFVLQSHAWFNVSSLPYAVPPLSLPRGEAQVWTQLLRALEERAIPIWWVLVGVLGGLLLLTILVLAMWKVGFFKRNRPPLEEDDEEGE

The assay concerns the target Integrin alpha-IIb/beta-3 (Homo sapiens, UniProt P08514+P05106). Briefly: Inhibition of platelet aggregation as the concentration necessary to inhibit the change in light. The method, boiled down:
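Human gel-filtered platelets at 2 × 10^8/mL were mixed with 0.1 mg/mL human fibrinogen, 1 mM CaCl2 and compound, then aggregated with 10 µM ADP. Light transmittance was compared between control and treated samples.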
With `CCCCCC(=O)N[C@@H](Cc1ccc(OCCCCCCN)cc1)C(=O)O`, the IC50 (as a rule, the concentration at which inhibition is half-maximal) was found to be 5 µM.
For the compound `NCCCCCCOc1ccc(C[C@H](NS(=O)(=O)Cc2ccccc2)C(=O)O)cc1`, the IC50 amounted to 1.9 µM.
On to `O=C(N[C@@H](Cc1ccc(OCCCc2ccccc2)cc1)C(=O)O)OCc1ccccc1`, for which the IC50 is > 1000 µM.
Turning to `N=C(N)NCCC[C@H](N)C(=O)NCC(=O)N[C@@H](CC(=O)O)C(=O)N[C@@H](Cc1c[nH]c2ccccc12)C(=O)O` [2-[1-[1-amino-4-amino(imino)methylamino-(1S)-butylcarboxamidomethylcarboxamido]-2-carboxy-(1S)-ethylcarboxamido]-3-(1H-3-indolyl)-(2S)-propanoic acid] (H-RGDW-OH), the IC50 came out at 1.7 µM.
For `NCCCCCCCCOc1ccc(C[C@H](NC(=O)OCc2ccccc2)C(=O)O)cc1` [3-[4-(8-Amino-octyloxy)-phenyl]-2-benzyloxycarbonylamino-propionic acid] the value was 38 µM.
Regarding `CC(=O)N[C@H]1CSSC[C@@H](C(=O)O)NC(=O)[C@H](CC(=O)O)NC(=O)CNC(=O)[C@H](CCCNC(=N)N)NC1=O` [(4S,7R,13R,16S)-16-Acetylamino-7-carboxymethyl-13-(3-guanidino-propyl)-6,9,12,15-tetraoxo-1,2-dithia-5,8,11,14-tetraaza-cycloheptadecane-4-carboxylic acid] (Ac-CRGDC-OH; disulfide 1-5), the IC50 amounted to 0.68 µM.
For `O=C(O)[C@H](Cc1ccc(OCCCCC2CCNCC2)cc1)NS(=O)(=O)CCc1ccccc1` [(S)-2-(2-Phenyl-ethanesulfonylamino)-3-[4-(4-piperidin-4-yl-butoxy)-phenyl]-propionic acid] the value was 0.029 µM; for `O=C(CCc1ccccc1)N[C@@H](Cc1ccc(OCCCCC2CCNCC2)cc1)C(=O)O` [(S)-2-(3-Phenyl-propionylamino)-3-[4-(4-piperidin-4-yl-butoxy)-phenyl]-propionic acid], 0.1 µM.
For `O=C(O)[C@H](Cc1ccc(OCCCCC2CCNCC2)cc1)NS(=O)(=O)/C=C/c1ccccc1` [(S)-2-((E)-2-Phenyl-ethenesulfonylamino)-3-[4-(4-piperidin-4-yl-butoxy)-phenyl]-propionic acid] the value was 0.043 µM; for `CC(=O)N[C@@H](Cc1ccc(OCCCCC2CCNCC2)cc1)C(=O)O` [(S)-2-Acetylamino-3-[4-(4-piperidin-4-yl-butoxy)-phenyl]-propionic acid], 0.5 µM.
The compound `CC(=O)N[C@@H](Cc1ccc(OCCCCCCN)cc1)C(=O)O` [(S)-2-Acetylamino-3-[4-(6-amino-hexyloxy)-phenyl]-propionic acid] gave an IC50 of 18 µM.
For `O=C(O)[C@H](Cc1ccc(OCCCCC2CCNCC2)cc1)NS(=O)(=O)c1ccccc1` [(S)-2-Benzenesulfonylamino-3-[4-(4-piperidin-4-yl-butoxy)-phenyl]-propionic acid] the value was 0.018 µM; for `O=C(N[C@@H](Cc1ccc(OCCCC2CCNCC2)cc1)C(=O)O)OCc1ccccc1` [(S)-2-Benzyloxycarbonylamino-3-[4-(3-piperidin-4-yl-propoxy)-phenyl]-propionic acid], 6.2 µM; for `CC(C)(C)NCCCOc1ccc(C[C@H](NC(=O)OCc2ccccc2)C(=O)O)cc1` [(S)-2-Benzyloxycarbonylamino-3-[4-(3-tert-butylamino-propoxy)-phenyl]-propionic acid], 28 µM.
For `O=C(N[C@@H](Cc1ccc(OCCCCN2CCNCC2)cc1)C(=O)O)OCc1ccccc1` [(S)-2-Benzyloxycarbonylamino-3-[4-(4-piperazin-1-yl-butoxy)-phenyl]-propionic acid] the value was 0.5 µM; for `O=C(N[C@@H](Cc1ccc(OCCCCCN2CCNCC2)cc1)C(=O)O)OCc1ccccc1` [(S)-2-Benzyloxycarbonylamino-3-[4-(5-piperazin-1-yl-pentyloxy)-phenyl]-propionic acid], 1.1 µM; for `O=C(N[C@@H](Cc1ccc(OC/C=C/CC2CCNCC2)cc1)C(=O)O)OCc1ccccc1` [(S)-2-Benzyloxycarbonylamino-3-[4-((E)-4-piperidin-4-yl-but-2-enyloxy)-phenyl]-propionic acid], 0.24 µM.
For `CC(C)(C)CC(C)(C)NCCCOc1ccc(C[C@H](NC(=O)OCc2ccccc2)C(=O)O)cc1` [(S)-2-Benzyloxycarbonylamino-3-{4-[3-(1,1,3,3-tetramethyl-butylamino)-propoxy]-phenyl}-propionic acid] the value was > 100 µM; for `CN1CCN(CCCOc2ccc(C[C@H](NC(=O)OCc3ccccc3)C(=O)O)cc2)CC1` [(S)-2-Benzyloxycarbonylamino-3-{4-[3-(4-methyl-piperazin-1-yl)-propoxy]-phenyl}-propionic acid], 5.2 µM; for `CS(=O)(=O)N[C@@H](Cc1ccc(OCCCCC2CCNCC2)cc1)C(=O)O` [(S)-2-Methanesulfonylamino-3-[4-(4-piperidin-4-yl-butoxy)-phenyl]-propionic acid], 0.063 µM.
Turning to `CCCCC(=O)N[C@@H](Cc1ccc(OCCCCC2CCNCC2)cc1)C(=O)O` [(S)-2-Pentanoylamino-3-[4-(4-piperidin-4-yl-butoxy)-phenyl]-propionic acid], the IC50 turned out to be 0.047 µM.
On to `CCCCS(=O)(=O)N[C@H](CC(=O)O)Cc1ccc(OCCCC2CCNCC2)cc1` [(S)-3-(Butane-1-sulfonylamino)-4-[4-(3-piperidin-4-yl-propoxy)-phenyl]-butyric acid], for which the midpoint of inhibition, the IC50, lay at 0.6 µM.
In turn, `CCCCS(=O)(=O)N[C@H](CC(=O)O)Cc1ccc(OCCCCC2CCNCC2)cc1` [(S)-3-(Butane-1-sulfonylamino)-4-[4-(4-piperidin-4-yl-butoxy)-phenyl]-butyric acid] returned an IC50 of 0.14 µM.
For `CCCS(=O)(=O)N[C@@H](Cc1ccc(OCCCCC2CCNCC2)cc1)C(=O)O` [(S)-3-[4-(4-Piperidin-4-yl-butoxy)-phenyl]-2-(propane-1-sulfonylamino)-propionic acid] the value was 0.023 µM; for `O=C(O)[C@H](Cc1ccc(OCCCCC2CCNCC2)cc1)NS(=O)(=O)c1cccs1` [(S)-3-[4-(4-Piperidin-4-yl-butoxy)-phenyl]-2-(thiophene-2-sulfonylamino)-propionic acid], 0.015 µM; for `CCC(=O)N[C@@H](Cc1ccc(OCCCCC2CCNCC2)cc1)C(=O)O` [(S)-3-[4-(4-Piperidin-4-yl-butoxy)-phenyl]-2-propionylamino-propionic acid], 0.105 µM.
The compound `NCCCCCCOc1ccc(C[C@H](NC(=O)c2ccccc2)C(=O)O)cc1` [(S)-3-[4-(6-Amino-hexyloxy)-phenyl]-2-benzoylamino-propionic acid] came in with an IC50 of 10 µM.
For `CCCC(=O)N[C@@H](Cc1ccc(OCCCCCCN)cc1)C(=O)O` [(S)-3-[4-(6-Amino-hexyloxy)-phenyl]-2-butyrylamino-propionic acid] the value was 5.7 µM.
